Source: PubChem
DNMT1 block = DNMT1 (human) enzyme inhibition. 360,000 tested, 0.83% active. inhibition (reported as % activation of signal), % at 10 µM. P26358. DNMT1 molecular beacon, Hinp1I cleavage, fluorescence; in the data active = inhibition above about 50%
LMPTP inh = LMPTP (human) inhibition. P24666. recombinant LMPTP-A, OMFP fluorogenic substrate, fluorescence intensity. inhibition, % at 20 µM. 360,000 tested, 0.22% active;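 active = compounds that cut the enzyme signal by at least half of the control window in the single-dose screen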
Target sequence (P24666 whole entry, looked up): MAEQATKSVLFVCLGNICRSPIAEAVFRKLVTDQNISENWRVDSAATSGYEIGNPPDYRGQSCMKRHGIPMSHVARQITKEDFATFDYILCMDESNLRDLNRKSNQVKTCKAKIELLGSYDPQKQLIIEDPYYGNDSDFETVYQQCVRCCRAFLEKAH
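Assay system: LMPTP-A enzyme. Input: 0.625 nM LMPTP-A final. Probe or stimulus: 400 µM OMFP. Compound dosing: single 20 µM dose. Schedule: 50 min dark incubation at room temperature. Detection: fluorescence intensity of OMFP turnover product. Read-out: percent inhibition versus substrate-only and uninhibited controls. Benchmarks: no-enzyme low control, uninhibited high control.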
Rpn11 block = inhibitors of human proteasome Rpn11. O00487. human 26S proteasome, Ub4-pepOG fluorescence polarization; 20S core pre-blocked with epoxomicin. inhibition, % at 20 µM. 360,000 tested, 0.59% active. AID 588493;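 active = inhibition at 20 µM, scaled to each plate's controls, above about 33%, limit read from the data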
STEP block = STEP (human) phosphatase inhibition | P54829 | 360,000 tested, 0.25% active | inhibition, % at 20 µM | recombinant STEP, OMFP fluorogenic substrate, fluorescence;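 active = inhibition at 20 µM, scaled per plate between control wells, above about 37%, limit read from the data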
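System: STEP phosphatase, cell-free reaction; Buffer or medium: Bis-Tris pH 6.0 buffer with DTT, detergent; Incubation: 20 min at room temperature, dark; Measured by: fluorescence, 480/540 nm.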
Scp1 inh = blocks human Scp-1 phosphatase activity | Q9GZU7 | Recombinant Scp1, phosphopeptide, malachite green phosphate absorbance | inhibition, % at 20 µM | 340,000 tested, 0.88% active | AID 493091;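 active = inhibition above about 50% at 20 µM, limit read from the data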
Target sequence (Q9GZU7 76-261 limits assumed): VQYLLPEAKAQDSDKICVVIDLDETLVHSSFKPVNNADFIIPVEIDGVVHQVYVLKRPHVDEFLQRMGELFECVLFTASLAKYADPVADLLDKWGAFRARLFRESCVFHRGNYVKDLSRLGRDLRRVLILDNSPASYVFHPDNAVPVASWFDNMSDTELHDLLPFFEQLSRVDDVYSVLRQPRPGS
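Test system – truncated SCP-1 phosphatase (76-261aa) · Reagent – Phosphorylated 17-residue peptide substrate · Incubation – 45 min room-temperature reaction, 5 min colour, 30 min stabiliser · Detection – colorimetric phosphate reagent with accelerator and stabiliser, absorbance at 630 nm · Measure – % inhibition at 20 µM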
SUMO1 PPI mod = SUMO1-SIM interaction modulation. P63165. SUMO1 binding to a labelled peptide, TR-FRET, 1 h. inhibition, % at 20 µM. 360,000 tested, 0.33% active; in the data active = inhibition above about 37%
Target sequence (P63165 whole entry, looked up): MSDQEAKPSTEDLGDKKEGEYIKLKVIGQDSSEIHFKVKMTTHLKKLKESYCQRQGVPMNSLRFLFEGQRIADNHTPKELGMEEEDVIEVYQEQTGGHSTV
Rpn11 confirm = confirmation of human proteasome Rpn11 inhibitors; shares compounds with Rpn11 block; purified human 26S proteasome, Ub4-pepOG fluorescence polarization; proteasome pretreated with epoxomicin; AID 602318; 1,900 tested, 29% active; inhibition, % at 20 µM
MMP-2 inh = blocks human MMP-2, flagging nonselective RPN11 hits. shares compounds with Rpn11 block. recombinant MMP-2, FRET peptide cleavage fluorescence. inhibition, % at 20 µM. 1,900 tested, 4% active. AID 602330;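 also: human MMP-2 activated beforehand with APMA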
Thrombin inh = counter-screen for RPN11 inhibitors: inhibition of bovine thrombin; bovine thrombin cleavage of Ub4-pepOG, fluorescence polarization; inhibition, % at 20 µM; shares compounds with Rpn11 block; 1,900 tested, 13% active;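 active = mean inhibition at least 40% at 20 µM, or signal 3 deviations below plate average, so some actives read negative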
A number is an active result; 0 = inactive; - = no result given; + = active, no number. This is a sample that favours compounds with a hit; in the whole collection about 2.3% have one here. Rule as the data show it, unless noted: active = inhibition above about 40%; inactive = the rest.

SMILES	DNMT1 block	LMPTP inh	Rpn11 block	STEP block	Scp1 inh	SUMO1 PPI mod	Rpn11 confirm	MMP-2 inh	Thrombin inh
CC(CC(=O)c1ccccc1)=NCC(O)CN=C(C)CC(=O)c1ccccc1 (stereo unspecified)	0	0	0	0	-	0	-	-	-
O=C(NCc1ccc(Cl)cc1)c1ccc(OCC2CCCO2)cc1 (stereo unspecified)	0	0	37	0	0	0	0	0	0
COc1ccc(F)c(CN2CCC(n3nccc3NC(=O)CCCc3ccccc3)CC2)c1	0	0	35	0	0	0	0	0	0
COc1ccccc1-c1cnn2c(NC3CCCC3)cc(C)nc12	0	0	0	0	0	0	-	-	-
COc1cc2[nH]c(=O)n3nc(-c4ccccc4)nc3c2cc1OC	0	0	0	0	0	0	-	-	-
CC(C)=CCC/C(C)=C/CNC(=O)C[C@H]1C[C@H](C(=O)N2CCCCC2)[C@@]2(CCc3ccccc3)c3[nH]c4cc(-c5ccco5)ccc4c3CCN2C1=O	0	0	47	0	0	0	0	0	0
COc1cc(/C=C2\SC(=S)N(CC(=O)Nc3ccccn3)C2=O)cc(OC)c1OC	0	0	60	0	0	0	0	0	0
O=C(NN1C(=O)/C(=C/C=C/c2ccco2)SC1=S)c1ccccc1O	91	61	177	0	74	77	100	58	60
COCCCn1c(=O)/c(=C/c2ccccc2OC(F)F)s/c1=C(\C#N)C(=O)NCCOC	0	0	84	0	0	0	0	47	0
O=C(CN1CCN(c2ccccc2)CC1)NC(=O)NCc1ccco1	0	0	0	0	0	0	-	-	-
CCOC(=O)c1c(NC(=O)c2cc(-c3ccc(O)cc3)on2)sc(C(C)=O)c1C	0	0	170.9	0	0	0	0	0	0
COc1cc(Br)c(/C=C/c2ccc3cccc(O)c3n2)cc1OC	0	0	0	0	0	0	-	-	-
CC1CCCC(NC(=O)CCS(=O)(=O)c2cc3c(cc2Cl)NC(=O)CO3)C1C (stereo unspecified)	0	0	44.1	0	0	0	0	0	0
O=C(O)C(Cc1ccccc1)N1C(=O)/C(=C/C=C/c2ccco2)SC1=S (stereo unspecified)	97	64	175	83	84	115	178	0	53
CCc1nc2oc3cc(OC)ccc3c(=O)c2c(=O)n1Cc1ccco1	0	0	+	0	0	0	0	0	0
C=CCN1C(=O)/C(=C2/Sc3ccc(OC)cc3N2C)SC1=Nc1cccc(O)c1	0	0	67.4	0	0	0	0	0	0
CC(C)(C)OC(=O)C[C@H]1C/C=C\C[C@@H](CC(=O)NCCO)C(=O)N[C@H](C(C)(C)C)COC1=O	0	0	0	0	0	0	-	-	-
COc1cc(/C=C(\C#N)C(=O)Nc2cc(C(F)(F)F)ccc2Cl)ccc1OCC(=O)Nc1cccc(C(F)(F)F)c1	0	0	80.5	0	0	0	58.7	0	0
CC1CCN(C(=O)CSc2nnc(CNC(=O)c3ccc(S(=O)(=O)N(C)C)cc3)o2)CC1	0	0	0	0	0	0	-	-	-
OCCN1CCN(c2ncnc3c2ncn3[C@H]2CN(Cc3ccc(F)cc3)C[C@@H](CO)O2)CC1	0	0	0	0	-	0	-	-	-
O=c1cc(CO)[nH]cc1OCc1ccccc1	0	0	0	0	0	0	-	-	-
O=C(OCC(=O)N1CCc2ccccc2C1)c1c(F)cccc1Cl	0	0	0	0	0	0	-	-	-
O=C(c1ccc(F)cc1)c1cn[nH]c1-c1ccccc1O	0	0	0	0	0	0	-	-	-
Cc1cc(C(=O)COC(=O)c2cccc(O)c2)c(C)n1C1CC1	0	0	0	0	0	0	-	-	-
O=C(CC1OC(=O)c2ccccc21)Nc1cc(Cl)ccc1N1CCCC1 (stereo unspecified)	0	0	64.6	0	0	0	62.1	0	0
SMILES	DNMT1 block	LMPTP inh	Rpn11 block	STEP block	Scp1 inh	SUMO1 PPI mod	Rpn11 confirm	MMP-2 inh	Thrombin inh
CN1/C(=C/C(=O)c2nc(S(C)(=O)=O)ncc2Cl)C(C)(C)c2ccccc21	0	0	49.2	0	0	0	0	0	0
Oc1ccc(Cl)cc1N=Cc1sc2ccccc2c1Cl	0	0	0	0	0	0	-	-	-
CCOC(=O)C1(Cc2cccc(OC)c2)CCN(Cc2cnc(C)s2)CC1	0	0	0	0	0	0	-	-	-
COc1cc2sc3cc(NCC[C@@H]4CCCN4C)ccc3c(=O)c2cc1OC	0	0	57.3	0	0	0	0	0	0
O=S(=O)(c1ccc(Br)s1)N1CCN(c2ccccc2)CC1	0	0	52	0	0	0	0	0	0
O=C(Nc1nc(-c2nc3ccccc3s2)cs1)c1ccco1	0	0	190.6	0	0	0	140.2	0	0
COc1ccc(Br)cc1CN(C)CC(=O)Nc1ccccc1Cl	0	0	0	0	0	0	-	-	-
COc1cccc(CN(C)C(=O)C2CC(=O)N(c3ccc4c(c3)OCCO4)C2)c1 (stereo unspecified)	0	0	0	0	0	0	-	-	-
COc1ccc2cc(/C=C3\SC(=S)NC3=O)c(N3CCOCC3)nc2c1	0	0	55	0	0	0	48	0	+
Oc1ccccc1N=Nc1nc(-c2ccccc2)c(-c2ccccc2)[nH]1	0	0	54.5	0	0	0	0	0	0
COc1cc(/C=N/NC(=O)c2cccnc2)ccc1OCC(=O)Nc1ccccc1Cl	0	0	142.2	0	0	86.0	+	0	0
O=C(CSc1ncccc1C(=O)O)c1cccc(C(F)(F)F)c1	0	0	120.9	0	0	0	0	0	0
Cc1cnn(-c2cc(N/N=C/c3ccccc3Cl)ncn2)c1	0	0	0	0	0	0	-	-	-
CCC(=O)N1CCc2cc(S(=O)(=O)N3CCc4ccccc4C3)ccc21	0	0	56	0	0	0	0	0	0
COc1ccc(-c2cc(NC=O)c3ncc(-c4ccc(C(C)=O)cc4)n3c2)cn1	0	0	54.6	0	-	0	0	0	0
COc1ccc(/C=N/NC(=O)c2cccc([N+](=O)[O-])c2)cc1O	0	0	0	0	0	0	-	-	-
CN(C)c1ccc(N=Cc2nc(-c3ccccc3)oc2OC(=O)c2ccccc2)cc1	0	0	48	0	0	0	49	0	+
